Calls of active or inactive are those of the source. The rule behind the calls is not given here.
How the values were obtained:
[1] = target: T1, Neuropeptides B/W receptor type 1 (Homo sapiens, UniProt P48145); assay: Antagonist activity at human NPBWR1 expressed in CHO-K1 cells assessed as inhibition of hNPW23 and forskolin-stimulated cAMP production after 1 hr by TR-FRET assay; type: functional, cell-based
T1 sequence (P48145 whole entry): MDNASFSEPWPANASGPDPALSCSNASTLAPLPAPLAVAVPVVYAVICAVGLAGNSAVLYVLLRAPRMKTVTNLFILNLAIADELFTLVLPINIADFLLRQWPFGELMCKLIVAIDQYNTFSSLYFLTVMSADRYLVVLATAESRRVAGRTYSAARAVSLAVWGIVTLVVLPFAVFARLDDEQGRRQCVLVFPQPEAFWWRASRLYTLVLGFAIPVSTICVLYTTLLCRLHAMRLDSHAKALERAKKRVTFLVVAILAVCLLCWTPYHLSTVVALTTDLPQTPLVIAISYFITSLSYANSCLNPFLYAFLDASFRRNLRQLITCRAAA

[2] = target: T2, Neuropeptides B/W receptor type 1 (Mus musculus, UniProt P49681); assay: Antagonist activity at mouse NPBWR1 expressed in CHO-K1 cells assessed as inhibition of hNPW23 and forskolin-stimulated cAMP production after 1 hr by TR-FRET assay; type: functional, cell-based
T2 sequence (P49681 whole entry): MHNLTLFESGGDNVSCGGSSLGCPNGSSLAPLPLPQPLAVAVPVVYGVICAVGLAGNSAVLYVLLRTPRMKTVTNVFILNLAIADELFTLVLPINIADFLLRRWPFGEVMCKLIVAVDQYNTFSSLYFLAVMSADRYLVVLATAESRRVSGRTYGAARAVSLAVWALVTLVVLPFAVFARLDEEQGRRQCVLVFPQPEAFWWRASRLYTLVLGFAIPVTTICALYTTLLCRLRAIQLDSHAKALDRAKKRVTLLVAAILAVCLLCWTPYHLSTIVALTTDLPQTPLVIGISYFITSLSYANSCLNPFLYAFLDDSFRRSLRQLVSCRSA

[3] = target: T2, Neuropeptides B/W receptor type 1; assay: Displacement of [125]-hNPW23 from mouse NPBWR1 expressed in CHO-K1 cells membrane by scintillation proximity assay; type: cell membranes
LLC-PK1 = assay: P-glycoprotein-mediated efflux in pig LLC-PK1 cells expressing MDR1; type: cell-based; settings: Sus scrofa
[4] = target: T1, Neuropeptides B/W receptor type 1; assay: Displacement of [125]-hNPW23 from human NPBWR1 expressed in CHO-K1 cells membrane by scintillation proximity assay; type: cell membranes
[5] = Metabolic stability in mouse liver microsomes assessed as compound remaining after 30 mins; type: ADME, Microsome; settings: read-out: Stability
Summary of the method: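 Compounds were incubated with mouse liver microsomes. The read-out was the percentage of parent compound remaining at 30 min.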

Row | Structure (SMILES) | IC50 [1] [nM] | IC50 [2] [nM] | IC50 [3] [nM] | IC50 [4] [nM] | remaining at 0.5 h [5] [%] | Activity (LLC-PK1)
1 | COc1ccc([C@@H](C)N[C@@H]2CC[C@H](C(=O)N3CCN(c4ccc(Cl)cn4)CC3)[C@@H](c3ccsc3)C2)cc1 | 1920 | 360 | 25 | 324 | 0 | Active
2 | CC(C)(N[C@@H]1CC[C@H](C(=O)N2CCN(c3ccc(Cl)cn3)CC2)[C@@H](c2ccsc2)C1)c1ccc([N+](=O)[O-])cc1 |  | 1100 | 100 |  |  | 
3 | COc1ccc([C@@H](C)N[C@@H]2CC[C@H](C(=O)N3CCN(c4ccc(C#N)cn4)CC3)[C@@H](c3ccsc3)C2)cc1 |  | 7050 | 1140 |  |  | 
4 | COc1ccc(C2(N[C@@H]3CC[C@H](C(=O)N4CCN(c5ccc(Cl)cn5)CC4)[C@@H](c4ccsc4)C3)CC2)cc1 |  | 523 | 56 |  |  | 
5 | COc1ccc(C2(N[C@@H]3CC[C@H](C(=O)N4CCN(c5nc6ccccc6o5)CC4)[C@@H](c4ccsc4)C3)CCC2)cc1 |  |  |  |  | < 10 | Active
6 | COc1ccc(C(C)(C)N[C@@H]2CC[C@H](C(=O)N3CCN(c4nc5ccccc5[nH]4)CC3)[C@@H](c3ccsc3)C2)cc1 |  |  |  |  | < 10 | Active
7 | COc1ccc(CN[C@@H]2CC[C@H](C(=O)N3CCN(c4ccc(Cl)cn4)CC3)[C@@H](c3ccsc3)C2)cc1 |  | 3590 | 1520 |  |  | 
8 | COc1ccc([C@@H](C)N[C@@H]2CC[C@H](C(=O)N3CCN(c4ccc(OC)cn4)CC3)[C@@H](c3ccsc3)C2)cc1 |  | 7300 |  |  |  | 
9 | O=C([C@H]1CC[C@@H](NC2(c3cccc(Br)c3)CCC2)C[C@@H]1c1ccsc1)N1CCN(c2ccc(Cl)cn2)CC1 |  | 972 | 160 |  |  | 
10 | COc1ccc([C@@H](C)N[C@@H]2CC[C@H](C(=O)N3CCN(c4cc(Cl)ccn4)CC3)[C@@H](c3ccsc3)C2)cc1 |  | 2140 |  |  |  | 
11 | O=C([C@H]1CC[C@@H](NC2(c3ccccc3Br)CCC2)C[C@@H]1c1ccsc1)N1CCN(c2ccc(Cl)cn2)CC1 |  | 2210 | 2200 |  |  | 
12 | C[C@@H](N[C@@H]1CC[C@H](C(=O)N2CCN(c3ccc(Cl)cn3)CC2)[C@@H](c2ccsc2)C1)c1ccccc1 |  | 981 | 217 |  |  | 
13 | COc1ccc([C@@H](C)N[C@@H]2CC[C@H](C(=O)N3CCN(c4ccc(Cl)cc4)CC3)[C@@H](c3ccsc3)C2)cc1 |  | 3860 | 3720 |  |  | 
14 | O=C([C@H]1CC[C@@H](NC2(c3ccc(Br)cc3)CCC2)C[C@@H]1c1ccsc1)N1CCN(c2ccc(Cl)cn2)CC1 |  | 601 | 82 |  |  | 
15 | COc1cccc(C2(N[C@@H]3CC[C@H](C(=O)N4CCN(c5ccc(Cl)cn5)CC4)[C@@H](c4ccsc4)C3)CCC2)c1 |  | 1020 | 118 |  |  | 
16 | COc1ccc([C@@H](C)N[C@@H]2CC[C@H](C(=O)N3CCN(c4ncccc4Cl)CC3)[C@@H](c3ccsc3)C2)cc1 |  | > 32000 |  |  |  | 
17 | COc1ccc([C@@H](C)N[C@@H]2CC[C@H](C(=O)N3CCN(c4ccc(C)cn4)CC3)[C@@H](c3ccsc3)C2)cc1 |  | 400 | 74 |  |  | 
18 | COc1ccc(C2(N[C@@H]3CC[C@H](C(=O)N4CCN(c5nc6cc(C)ccc6o5)CC4)[C@@H](c4ccsc4)C3)CCC2)cc1 |  |  |  |  | < 10 | Active
19 | C[C@@H](N[C@@H]1CC[C@H](C(=O)N2CCN(c3ccc(Cl)cn3)CC2)[C@@H](c2ccsc2)C1)c1ccc(Br)cc1 |  | 2630 | 134 |  |  | 
20 | COc1ccc(C2(N[C@@H]3CC[C@H](C(=O)N4CCN(c5nnc(Br)s5)CC4)[C@@H](c4ccsc4)C3)CCC2)cc1 |  |  |  |  | < 10 | Active
21 | COc1ccc(C2(N[C@@H]3CC[C@H](C(=O)N4CCN(c5nnc(C(F)(F)F)s5)CC4)[C@@H](c4ccsc4)C3)CCC2)cc1 |  |  |  |  | < 10 | Active
22 | CC(C)(N[C@@H]1CC[C@H](C(=O)N2CCN(c3ccc(Cl)cn3)CC2)[C@@H](c2ccsc2)C1)c1ccc(Cl)cc1 |  | 1700 | 27 |  |  | 
23 | COc1ccc(C(C)(C)N[C@@H]2CC[C@H](C(=O)N3CCN(c4nc5ccccc5o4)CC3)[C@@H](c3ccsc3)C2)cc1 |  |  |  |  | < 10 | Active
24 | COc1ccc([C@@H](C)N[C@@H]2CC[C@H](C(=O)N3CCN(c4cccc(Cl)n4)CC3)[C@@H](c3ccsc3)C2)cc1 |  | 7490 |  |  |  | 

The remaining molecules from weak to strong by IC50 [2], led by results:

Row | IC50 [1] [nM] | IC50 [2] [nM] | IC50 [3] [nM] | IC50 [4] [nM] | remaining at 0.5 h [5] [%] | Structure (SMILES) | Activity (LLC-PK1)
25 |  | 330 |  |  |  | COc1ccc([C@@H](C)N[C@@H]2CC[C@H](C(=O)N3CCN(c4ccccn4)CC3)[C@@H](c3ccsc3)C2)cc1 | 
26 |  | 320 | 17 |  |  | CC(C)(N[C@@H]1CC[C@H](C(=O)N2CCN(c3ccc(Cl)cn3)CC2)[C@@H](c2ccsc2)C1)c1ccc(F)cc1 | 
27 |  | 211 | 16 |  |  | Cc1ccc(C(C)(C)N[C@@H]2CC[C@H](C(=O)N3CCN(c4ccc(Cl)cn4)CC3)[C@@H](c3ccsc3)C2)cc1 | 
28 |  | 207 | 194 |  |  | COc1ccc([C@@H](C)N[C@@H]2CC[C@H](C(=O)N3CCN(c4nccs4)CC3)[C@@H](c3ccsc3)C2)cc1 | 
29 |  | 200 |  |  |  | COc1ccc([C@@H](C)N[C@@H]2CC[C@H](C(=O)N3CCN(c4ccc(C(F)(F)F)cn4)CC3)[C@@H](c3ccsc3)C2)cc1 | 
30 |  | 115 | 42 |  |  | COc1ccc([C@@H](C)N[C@@H]2CC[C@H](C(=O)N3CCN(c4nnc(C(F)(F)F)s4)CC3)[C@@H](c3ccsc3)C2)cc1 | 
31 |  | 55 | 14 |  |  | COc1ccc([C@@H](C)N[C@@H]2CC[C@H](C(=O)N3CCN(c4ncc(Br)s4)CC3)[C@@H](c3ccsc3)C2)cc1 | 
32 |  | 43 | 11 |  |  | COc1ccc(C(C)(C)N[C@@H]2CC[C@H](C(=O)N3CCN(c4ccc(Cl)cn4)CC3)[C@@H](c3ccsc3)C2)cc1 | 
33 |  | 24 | 4.5 |  |  | COc1ccc([C@@H](C)N[C@@H]2CC[C@H](C(=O)N3CCN(c4nc5ccccc5s4)CC3)[C@@H](c3ccsc3)C2)cc1 | 
34 |  | 20 | 8.3 |  |  | COc1ccc([C@@H](C)N[C@@H]2CC[C@H](C(=O)N3CCN(c4nc5ccccc5[nH]4)CC3)[C@@H](c3ccsc3)C2)cc1 | 
35 |  | 20 | 3.1 |  |  | COc1ccc(C2(N[C@@H]3CC[C@H](C(=O)N4CCN(c5ccc(Cl)cn5)CC4)[C@@H](c4ccsc4)C3)CCC2)cc1 | 
36 |  | 18 | 2.8 |  |  | COc1ccc([C@@H](C)N[C@@H]2CC[C@H](C(=O)N3CCN(c4nc5ccccc5o4)CC3)[C@@H](c3ccsc3)C2)cc1 | 
37 | 11 | 3 | 1.1 | 5.9 | < 10 | COc1ccc(C2(N[C@@H]3CC[C@H](C(=O)N4CCN(c5nc6ccccc6[nH]5)CC4)[C@@H](c4ccsc4)C3)CCC2)cc1 | Active
38 |  | 1.8 | 0.33 |  | < 10 | COc1ccc(C2(N[C@@H]3CC[C@H](C(=O)N4CCN(c5nc6ccccc6s5)CC4)[C@@H](c4ccsc4)C3)CCC2)cc1 | Active
39 |  | 1.3 | 0.18 |  | < 10 | COc1ccc(C2(N[C@@H]3CC[C@H](C(=O)N4CCN(c5nc6ccc(F)cc6o5)CC4)[C@@H](c4ccsc4)C3)CCC2)cc1 | Active
40 |  | 0.86 | 0.2 |  | < 10 | COc1ccc(C2(N[C@@H]3CC[C@H](C(=O)N4CCN(c5nc6cc(F)ccc6o5)CC4)[C@@H](c4ccsc4)C3)CCC2)cc1 | Active
41 |  | 0.66 | 0.42 |  | < 10 | COc1ccc(C2(N[C@@H]3CC[C@H](C(=O)N4CCN(c5nc6cc(F)ccc6[nH]5)CC4)[C@@H](c4ccsc4)C3)CCC2)cc1 | Active

Reference: ChEMBL document CHEMBL1938351, “The discovery of potent antagonists of NPBWR1 (GPR7)” (Bioorg Med Chem Lett, 2012)
